Experimental data of several laboratories.
Target: Rho-associated protein kinase 2 (ROCK2, Homo sapiens, UniProt O75116)

Compound | test | setting | measurement | value
C=CC(=O)Nc1cc(Nc2nccc(Nc3cc(Cl)c(F)cc3C(C)(C)O)n2)c(OC)cc1N1CC[C@@H](N(C)C)C1 | enzyme activity, inhibitor | 1 µM | inhibition | 15%
c1ccc2c(-c3ccncc3)c[nH]c2c1 | cell-free assay | 0.5 µM | remaining signal | 71.9%
Oc1cccc(-c2nc(N3CCOCC3)c3oc4ncccc4c3n2)c1 | enzyme activity, inhibitor | 10 µM | remaining activity | 91%
CCCOc1ccc(OC)c(F)c1C(=O)c1ccc(C(=O)N[C@@H]2CNC[C@H]2NC(=O)c2ccc3[nH]ncc3c2)cc1 | enzyme activity, inhibitor | 0.75 µM | remaining activity | 4%
O=S(=O)(NCCNC/C=C/c1ccc(Br)cc1)c1cccc2cnccc12 | cell-free assay | 0.5 µM | remaining signal | 15.4%
CC(=O)N1CCC(c2ccc(C(=O)NC3=NCCN3)cc2C(F)(F)F)CC1 | cell-free assay, competition with immobilised ligand | 1 µM | remaining binding | 73%
O=C(Nc1cnn(-c2csc(C(=O)NC3COC3)c2)c1)Nc1c(F)cccc1Cl | enzyme activity, inhibitor | 5 µM | remaining activity | 107%
CNCc1ccc(-c2cc(-c3nc(-c4ccc(S(=O)(=O)C(C)C)cc4)cnc3N)on2)cc1 | enzyme activity, inhibitor | 0.4 µM | inhibition | 0%
Cc1ccc(-n2nc(C(C)(C)C)cc2NC(=O)Nc2ccc(OCCN3CCOCC3)c3ccccc23)cc1 | enzyme activity, inhibitor | 10 µM | inhibition | -3%
Cn1cnc(Br)c1C1=CN(c2ncnc3[nH]cnc23)CCS1 | enzyme activity, inhibitor, radiometric | 50 nM | inhibition | 18.6%
CS(=O)(=O)Nc1cccc(-c2csc(NC(=O)CSc3nc4nccnc4c(=O)n3CCc3ccccc3)n2)c1 | enzyme activity, inhibitor | 10 µM | inhibition | 5%
CCN(CC)CCNC(=O)c1c(C)[nH]c(/C=C2\C(=O)Nc3ccc(F)cc32)c1C | cell-free assay | 0.5 µM | remaining signal | 72.1%
O=C1NC(c2ccccn2)Sc2ccccc21 (stereo not drawn) | cell-free assay, competition with immobilised ligand | 1 µM | remaining binding | 67%
O=C1NC(=O)c2cc(Nc3ccc(F)cc3)c(Nc3ccc(F)cc3)cc21 | cell-free assay | 0.5 µM | remaining signal | 92.8%
COc1cccc(CNC(=O)c2nc3scc(COCc4ccc(C(=O)O)cc4)c3c(=O)[nH]2)c1 | cell-free assay, competition with immobilised ligand | 1 µM | remaining binding | 69.1%
FC(F)c1nc2ccccc2n1-c1nc(N2CCOCC2)nc(N2CCOCC2)n1 | enzyme activity, inhibitor | 10 µM | remaining activity | 85%
CCN(CC)c1ccc(C2=NNC(=O)CC2C)cc1[N+](=O)[O-] (stereo not drawn) | enzyme activity, inhibitor | 10 µM | remaining activity | 99%
Cc1ccc(C(=O)Nc2ccc(CN3CCN(C)CC3)c(C(F)(F)F)c2)cc1C#Cc1cnc2cccnn12 | enzyme activity, inhibitor | 23.5 nM | remaining activity | 89%

Compound | test | setting | measurement | value
Cc1cc(NC(=O)c2cccc3cc(-c4cccc5[nH]nc(N)c45)ccc23)ccc1F | enzyme activity, inhibitor | 0.1 µM | activity vs control | 98%
C[C@H](c1ccnc(Nc2nc3ccc(-c4cc(N(C)C)ncn4)cc3[nH]2)c1)N1CCN(C(=O)CC(F)(F)F)CC1 | cell-free assay, competition with immobilised ligand | 0.1 µM | remaining binding | 100%
CC(C)(O)[C@H]1CC[C@H](Nc2ccc3ncc(-c4cccc(C(F)(F)F)c4)n3n2)CC1 | enzyme activity, inhibitor | 1 µM | remaining activity | 92.8%
CCCS(=O)(=O)Nc1ccc(F)c(C(=O)c2c[nH]c3ncc(-c4ccc(Cl)cc4)cc23)c1F | enzyme activity, inhibitor | 1 µM | inhibition | < 10%
Cc1sc(C(=O)NC2COC2)cc1-n1cc(NC(=O)Nc2c(F)cccc2Cl)cn1 | enzyme activity, inhibitor | 10 µM | remaining activity | 93.6%
COc1cc2ncnc(Nc3ccc(Oc4ccccc4)c(C)c3C)c2cc1OC | enzyme activity, inhibitor | 1 µM | inhibition | 8%
CC(C)(C)c1nc(-c2cccc(NS(=O)(=O)c3c(F)cccc3F)c2F)c(-c2ccnc(N)n2)s1 | enzyme activity, inhibitor, radiometric | 1 µM | remaining activity | 103%
Cc1ccc(Nc2nccc(N(C)c3ccc4c(C)n(C)nc4c3)n2)cc1S(N)(=O)=O | enzyme activity, inhibitor | 0.3 µM | inhibition | -15%
CN(C(=O)c1ccccc1)c1cc(N(C)c2ccc3c(c2)CCc2ccc(C(=O)NCCN4CCOCC4)cc2C3=O)ccc1F | cell-free assay, competition with immobilised ligand | 1 µM | remaining binding | 100%
Nc1nc(Nc2ccccc2)sc1C(=O)c1c(F)cccc1F | enzyme activity, inhibitor | 10 µM | remaining activity | 55%
CN(C)CC#Cc1ccc(OCCCc2sc(N3CCc4cccc(C(=O)Nc5nc6ccccc6s5)c4C3)nc2C(=O)O)c(F)c1 | cell-free assay, competition with immobilised ligand | 1 µM | remaining binding | 100%
CNC(=O)c1cc(Oc2ccc(NC(=O)Nc3ccc(Cl)c(C(F)(F)F)c3)cc2)ccn1 | enzyme activity, inhibitor | 0.3 µM | inhibition | -11%
COc1cc(Nc2cnc(C#N)c(O[C@H](C)CN(C)C)n2)ncc1-c1cnn(C)c1 | enzyme activity, inhibitor, radiometric | 1 µM | remaining activity | 92%
FC(F)(F)c1ccc2c(c1)nc(-c1cccnc1)n2C1CC1 | cell-free assay, competition with immobilised ligand | 1 µM | remaining binding | 100%
Cn1cncc1C1=CN(c2ncnc3[nH]cnc23)CCS1 | enzyme activity, inhibitor, radiometric | 2 µM | inhibition | 93.3%
CC/C(=N\NC(=O)C(C)Nc1ccccc1)c1ccc(O)c(C)c1O (stereo not drawn) | enzyme activity, inhibitor | 0.1 µM | inhibition | 25.7%
CN([C@@H]1CCc2c(CC(=O)O)c3ccccc3n2C1)S(=O)(=O)c1ccc(F)cc1 | cell-free assay, competition with immobilised ligand | 1 µM | remaining binding | 100%
CN1CC(Oc2cnc(C#N)cc2-c2ccn3nc(NC(=O)C4CC4)cc3c2)C1 | enzyme activity, inhibitor | 1 µM | inhibition | 5%
